Source: ChEMBL document CHEMBL5385940 (J Nat Prod, 2024)
The source made the active and inactive calls. No cut-off for these calls is given here.

What was measured:
[1] = Cytotoxicity against mouse 3T3-L1 cells transfected with Lenti-PPARgamma-Luc reporter assessed as cell viability at 5 uM incubated for 48 hrs by CCK-8 assay relative to control; assay type: toxicity, cell-based; settings: read-out: Activity
How it was run: (§1)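 3T3-L1-Lenti-PPARγ-Luc reporter cells (lentivirus-transduced) exposed to alkaloids at a range of concentrations. Viability by CCK-8, absorbance at 450 nm, relative to control, used to set maximum noncytotoxic concentrations. Triplicate.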

[2] = Cytotoxicity against mouse 3T3-L1 cells transfected with Lenti-PPARgamma-Luc reporter assessed as cell viability at 3 uM incubated for 48 hrs by CCK-8 assay relative to control; assay type: toxicity, cell-based; settings: read-out: Activity; how it was run: as §1
[3] = Cytotoxicity against mouse 3T3-L1 cells assessed as cell viability at 5 uM incubated for 48 hrs by CCK-8 assay relative to control; assay type: toxicity, cell-based; settings: read-out: Activity
How it was run: (§2)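 3T3-L1 preadipocytes seeded at 1 × 10^3 cells/well and left 12 h, then exposed to alkaloids for 48 h. Viability by CCK-8, absorbance at 450 nm, relative to control. Lovastatin 5 μM included. Mean ± SD, n = 3.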

[4] = Cytotoxicity against mouse 3T3-L1 cells assessed as cell viability at 1 uM incubated for 48 hrs by CCK-8 assay relative to control; assay type: toxicity, cell-based; settings: read-out: Activity; how it was run: as §2
3T3-L1 [5] = experiment: Anti-adipogenic activity in mouse 3T3-L1 preadipocytes assessed as inhibition of lipid accumulation incubated for 6 days by Nile Red staining based fluorescence microscopic analysis; assay type: functional, cell-based; settings: time 6.0 day
[6] = Cytotoxicity against mouse 3T3-L1 cells assessed as cell viability at 7.5 uM incubated for 48 hrs by CCK-8 assay relative to control; assay type: toxicity, cell-based; settings: read-out: Activity; how it was run: as §2
[7] = Cytotoxicity against mouse 3T3-L1 cells transfected with Lenti-PPARgamma-Luc reporter assessed as cell viability at 4 uM incubated for 48 hrs by CCK-8 assay relative to control; assay type: toxicity, cell-based; settings: read-out: Activity; how it was run: as §1
3T3-L1 [8] = experiment: Anti-adipogenic activity in mouse 3T3-L1 cells transfected with Lenti-PPARgamma-Luc reporter assessed as inhibition of PPARgamma expression by luminescence based microplate reader analysis; assay type: functional, cell-based
[9] = Cytotoxicity against mouse 3T3-L1 cells transfected with Lenti-PPARgamma-Luc reporter assessed as cell viability at 2 uM incubated for 48 hrs by CCK-8 assay relative to control; assay type: toxicity, cell-based; settings: read-out: Activity; how it was run: as §1
3T3-L1 [10] = experiment: Inhibition of adipogenesis in mouse 3T3-L1 cells assessed as downregulation of PPARgamma relative protein level […] by Western blot analysis; assay type: functional, cell-based
How it was run: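 Differentiated 3T3-L1 adipocytes treated with alkaloids at several doses. Lysed in RIPA with PMSF on ice for 30 min. Proteins transferred to PVDF and blocked with 5% skim milk for 2 h at 25 °C. Primary antibody 2 h, HRP secondary 1 h. PPARγ protein level expressed relative to control. n = 3.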

[11] = Cytotoxicity against mouse 3T3-L1 cells transfected with Lenti-PPARgamma-Luc reporter assessed as cell viability at 10 uM incubated for 48 hrs by CCK-8 assay relative to control; assay type: toxicity, cell-based; settings: read-out: Activity; how it was run: as §1
[12] = Cytotoxicity against mouse 3T3-L1 cells transfected with Lenti-PPARgamma-Luc reporter assessed as cell viability at 0.1 uM incubated for 48 hrs by CCK-8 assay relative to control; assay type: toxicity, cell-based; settings: read-out: Activity; how it was run: as §1
[13] = Cytotoxicity against mouse 3T3-L1 cells assessed as cell viability at 10 uM incubated for 48 hrs by CCK-8 assay relative to control; assay type: toxicity, cell-based; settings: read-out: Activity; how it was run: as §2
[14] = Cytotoxicity against mouse 3T3-L1 cells transfected with Lenti-PPARgamma-Luc reporter assessed as cell viability at 1 uM incubated for 48 hrs by CCK-8 assay relative to control; assay type: toxicity, cell-based; settings: read-out: Activity; how it was run: as §1
[15] = Cytotoxicity against mouse 3T3-L1 cells assessed as cell viability at 3 uM incubated for 48 hrs by CCK-8 assay relative to control; assay type: toxicity, cell-based; settings: read-out: Activity; how it was run: as §2
[16] = Cytotoxicity against mouse 3T3-L1 cells transfected with Lenti-PPARgamma-Luc reporter assessed as cell viability at 7.5 uM incubated for 48 hrs by CCK-8 assay relative to control; assay type: toxicity, cell-based; settings: read-out: Activity; how it was run: as §1
[17] = Cytotoxicity against mouse 3T3-L1 cells assessed as cell viability at 25 uM incubated for 48 hrs by CCK-8 assay relative to control; assay type: toxicity, cell-based; settings: read-out: Activity; how it was run: as §2
[18] = Cytotoxicity against mouse 3T3-L1 cells transfected with Lenti-PPARgamma-Luc reporter assessed as cell viability at 2.5 uM incubated for 48 hrs by CCK-8 assay relative to control; assay type: toxicity, cell-based; settings: read-out: Activity; how it was run: as §1
[19] = Cytotoxicity against mouse 3T3-L1 cells transfected with Lenti-PPARgamma-Luc reporter assessed as cell viability at 20 uM incubated for 48 hrs by CCK-8 assay relative to control; assay type: toxicity, cell-based; settings: read-out: Activity; how it was run: as §1
[20] = Cytotoxicity against mouse 3T3-L1 cells transfected with Lenti-PPARgamma-Luc reporter assessed as cell viability at 15 uM incubated for 48 hrs by CCK-8 assay relative to control; assay type: toxicity, cell-based; settings: read-out: Activity; how it was run: as §1
[21] = Cytotoxicity against mouse 3T3-L1 cells assessed as cell viability at 20 uM incubated for 48 hrs by CCK-8 assay relative to control; assay type: toxicity, cell-based; settings: read-out: Activity; how it was run: as §2
[22] = Cytotoxicity against mouse 3T3-L1 cells assessed as cell viability at 15 uM incubated for 48 hrs by CCK-8 assay relative to control; assay type: toxicity, cell-based; settings: read-out: Activity; how it was run: as §2
[23] = Cytotoxicity against mouse 3T3-L1 cells assessed as cell viability at 2.5 uM incubated for 48 hrs by CCK-8 assay relative to control; assay type: toxicity, cell-based; settings: read-out: Activity; how it was run: as §2
[24] = Cytotoxicity against mouse 3T3-L1 cells transfected with Lenti-PPARgamma-Luc reporter assessed as cell viability at 30 uM incubated for 48 hrs by CCK-8 assay relative to control; assay type: toxicity, cell-based; settings: read-out: Activity; how it was run: as §1
[25] = Cytotoxicity against mouse 3T3-L1 cells transfected with Lenti-PPARgamma-Luc reporter assessed as cell viability at 25 uM incubated for 48 hrs by CCK-8 assay relative to control; assay type: toxicity, cell-based; settings: read-out: Activity; how it was run: as §1

SMILES | viability at 48 h, 5 µM [1] [%] | viability at 48 h, 5 µM [3] [%] | Activity (3T3-L1 [5]) | Activity (3T3-L1 [8]) | IC50 (3T3-L1 [8]) [µM] | inhibition (3T3-L1 [10]) | viability at 48 h, 10 µM [11] [%] | viability at 48 h, 0.1 µM [12] [%] | viability at 48 h, 10 µM [13] [%] | viability at 48 h, 1 µM [14] [%] | viability at 48 h, 7.5 µM [16] [%] | viability at 48 h, 25 µM [17] [%] | viability at 48 h, 2.5 µM [18] [%] | viability at 48 h, 20 µM [19] [%] | viability at 48 h, 15 µM [20] [%] | viability at 48 h, 20 µM [21] [%] | viability at 48 h, 15 µM [22] [%] | further results
C=C(c1ccc(O)c(Oc2cc3c(cc2OC)CCN(C)[C@@H]3Cc2ccc(OC)cc2)c1)[C@H]1c2cc(OC)c(OC)cc2CCN1C | > 80 | > 80 | Dose-Dependent Effect | Dose-Dependent Effect | 4.6 | Active | < 80 | > 80 | < 80 | > 80 | < 80 | – | – | – | – | – | – | viability at 48 h, 3 µM [2]: > 80%; viability at 48 h, 1 µM [4]: > 80%; viability at 48 h, 7.5 µM [6]: < 80%; viability at 48 h, 4 µM [7]: > 80%; viability at 48 h, 2 µM [9]: > 80%; viability at 48 h, 3 µM [15]: > 80%
C=C(c1ccc(OC)cc1)[C@@H]1c2cc(Oc3cc(C[C@H]4c5cc(OC)c(OC)cc5CCN4C)ccc3O)c(OC)cc2CCN1C | > 80 | > 80 | Dose-Dependent Effect | Dose-Dependent Effect | – | Active | > 80 | > 80 | > 80 | > 80 | > 80 | < 80 | > 80 | < 80 | > 80 | < 80 | > 80 | –
COc1ccc(C[C@@H]2c3cc(Oc4cc(C[C@@H]5c6cc(O)c(OC)cc6CCN5C)ccc4O)c(OC)cc3CCN2C)cc1 [ISOLIENSININE] | > 80 | > 80 | Dose-Dependent Effect | Dose-Dependent Effect | – | Active | > 80 | > 80 | > 80 | > 80 | > 80 | – | > 80 | < 80 | < 80 | < 80 | < 80 | viability at 48 h, 2.5 µM [23]: > 80%
COc1ccc(C[C@@H]2c3cc(Oc4cc(/C=C5\CN(C)CCc6cc(OC)c(OC)cc65)ccc4O)c(OC)cc3CCN2C)cc1 | > 80 | > 80 | Dose-Dependent Effect | Dose-Dependent Effect | – | Active | > 80 | > 80 | > 80 | > 80 | > 80 | < 80 | > 80 | < 80 | > 80 | < 80 | > 80 | –
C=C(c1ccc(O)c(Oc2cc3c(cc2OC)CCN(C)[C@@H]3Cc2ccc(OC)cc2)c1)[C@@H]1c2cc(O)c(OC)cc2CCN1C | > 80 | > 80 | Dose-Dependent Effect | Dose-Dependent Effect | 8.8 | Active | > 80 | > 80 | > 80 | > 80 | > 80 | – | > 80 | < 80 | < 80 | < 80 | < 80 | viability at 48 h, 2.5 µM [23]: > 80%
CC[C@H](C)C(=O)O[C@H]1C[C@@H](C)C=C2C=C[C@H](C)[C@H](CC[C@@H]3C[C@@H](O)CC(=O)O3)[C@H]21 [LOVASTATIN] | – | > 80 | – | – | – | – | – | – | – | – | – | – | – | – | – | – | – | –
C=C(c1ccc(O)c(Oc2cc3c(cc2OC)CCN(C)[C@@H]3Cc2ccc(OC)cc2)c1)[C@H]1c2cc(O)c(OC)cc2CCN1C | > 80 | > 80 | Dose-Dependent Effect | Dose-Dependent Effect | 4.5 | Active | < 80 | > 80 | < 80 | > 80 | < 80 | – | – | – | – | – | – | viability at 48 h, 3 µM [2]: > 80%; viability at 48 h, 1 µM [4]: > 80%; viability at 48 h, 7.5 µM [6]: < 80%; viability at 48 h, 4 µM [7]: > 80%; viability at 48 h, 2 µM [9]: > 80%; viability at 48 h, 3 µM [15]: > 80%
C=C(c1ccc(O)c(Oc2cc3c(cc2OC)CCN(C)[C@@H]3Cc2ccc(OC)cc2)c1)[C@@H]1c2cc(OC)c(OC)cc2CCN1C | > 80 | > 80 | Dose-Dependent Effect | Dose-Dependent Effect | 10.7 | Active | > 80 | > 80 | > 80 | > 80 | > 80 | < 80 | > 80 | < 80 | > 80 | < 80 | > 80 | –
COc1cc2c(cc1O)[C@@H](Cc1ccc(O)c(Oc3cc4c(cc3OC)CCN(C)[C@@H]4Cc3ccc(O)cc3)c1)N(C)CC2 | > 80 | > 80 | Dose-Dependent Effect | Dose-Dependent Effect | – | Active | > 80 | > 80 | > 80 | > 80 | – | < 80 | – | > 80 | > 80 | > 80 | > 80 | viability at 48 h, 30 µM [24]: < 80%; viability at 48 h, 25 µM [25]: < 80%
COc1ccc(C[C@@H]2c3cc(Oc4cc(C[C@@H]5c6cc(OC)c(OC)cc6CCN5C)ccc4O)c(OC)cc3CCN2C)cc1 [NEFERINE] | > 80 | > 80 | Dose-Dependent Effect | Dose-Dependent Effect | 6.1 | Active | > 80 | > 80 | > 80 | > 80 | > 80 | – | > 80 | < 80 | < 80 | < 80 | < 80 | viability at 48 h, 2.5 µM [23]: > 80%
COc1ccc(C[C@@H]2c3cc(Oc4cc(C[C@H]5c6cc(OC)c(OC)cc6CCN5C)ccc4O)c(OC)cc3CCN2C)cc1 | > 80 | > 80 | Dose-Dependent Effect | Dose-Dependent Effect | 4.5 | Active | < 80 | > 80 | < 80 | > 80 | < 80 | – | – | – | – | – | > 80 | viability at 48 h, 3 µM [2]: > 80%; viability at 48 h, 1 µM [4]: > 80%; viability at 48 h, 7.5 µM [6]: < 80%; viability at 48 h, 4 µM [7]: > 80%; viability at 48 h, 2 µM [9]: > 80%; viability at 48 h, 3 µM [15]: > 80%
